Broadly, the IC50 is the concentration needed to halve the response being measured.

The nature of data set [1]: Toxicity in immunodeficient mouse assessed as body weight change at 100 mg/kg,ip QD for 5 days. The data set is classed as organism-based. To be noted: in vivo, 120 h, time 5 day.
A short description of data set [2]: Metabolic stability in mouse plasma assessed as compound remaining at 5 uM and measured after 120 mins by UPLC-MS/MS analysis. In kind it is ADME, cell-free. To be noted: read-out: Stability. The essentials: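 Male mouse plasma at 37 °C with compound added from a 5 µM solution […]. Sampled at 0, 15, 30, 45, 60 and 120 min, quenched with acetonitrile and read by LC-MS/MS (MRM) in duplicate. Procaine positive control. Remaining % and t1/2 derived from MRM area relative to t = 0.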

The subject of data set [3] is U-87 MG. The data set can be described thus: Induction of autophagy in human U-87 MG cells assessed as decrease in P62 expression at 0.05 to 1 uM incubated for 48 hrs by Western blot analysis. The data set is classed as functional, cell-based. To be noted: U-87MG ATCC. The essentials:
(§1)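 U-87 MG cells cultured two days, then exposed 48 h to increasing doses. Lysed in RIPA with protease inhibitors; 5 µg protein run on 4-20% SDS gels and transferred to PVDF. Probed for phospho/total AKT, S6, S6K, P62 and LC3, detected by ECL. Band intensities normalized to β-actin.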

A short description of data set [4]: Toxicity in immunodeficient mouse assessed as clinical symptoms at 100 mg/kg,ip QD for 5 days. In kind it is organism-based. To be noted: in vivo, 120 h, time 5 day.
Data set [5] has as its target mTORC1 (Homo sapiens) (UniProt P42345+Q8N122+Q9BVC4). The data set can be described thus: Inhibition of mTORC1 signalling in human U-87 MG cells assessed as decrease in S6K phosphorylation at T389 residue at 0.05 to 1 uM incubated for 48 hrs by Western blot analysis. In kind it is cell-based. Summed up:
as §1
For orientation: A western blot detects proteins with antibodies after separation by electrophoresis.

Data set [6] deals with T1, Oxysterol-binding protein 1 (Homo sapiens) (UniProt P22059).
T1 sequence (whole entry): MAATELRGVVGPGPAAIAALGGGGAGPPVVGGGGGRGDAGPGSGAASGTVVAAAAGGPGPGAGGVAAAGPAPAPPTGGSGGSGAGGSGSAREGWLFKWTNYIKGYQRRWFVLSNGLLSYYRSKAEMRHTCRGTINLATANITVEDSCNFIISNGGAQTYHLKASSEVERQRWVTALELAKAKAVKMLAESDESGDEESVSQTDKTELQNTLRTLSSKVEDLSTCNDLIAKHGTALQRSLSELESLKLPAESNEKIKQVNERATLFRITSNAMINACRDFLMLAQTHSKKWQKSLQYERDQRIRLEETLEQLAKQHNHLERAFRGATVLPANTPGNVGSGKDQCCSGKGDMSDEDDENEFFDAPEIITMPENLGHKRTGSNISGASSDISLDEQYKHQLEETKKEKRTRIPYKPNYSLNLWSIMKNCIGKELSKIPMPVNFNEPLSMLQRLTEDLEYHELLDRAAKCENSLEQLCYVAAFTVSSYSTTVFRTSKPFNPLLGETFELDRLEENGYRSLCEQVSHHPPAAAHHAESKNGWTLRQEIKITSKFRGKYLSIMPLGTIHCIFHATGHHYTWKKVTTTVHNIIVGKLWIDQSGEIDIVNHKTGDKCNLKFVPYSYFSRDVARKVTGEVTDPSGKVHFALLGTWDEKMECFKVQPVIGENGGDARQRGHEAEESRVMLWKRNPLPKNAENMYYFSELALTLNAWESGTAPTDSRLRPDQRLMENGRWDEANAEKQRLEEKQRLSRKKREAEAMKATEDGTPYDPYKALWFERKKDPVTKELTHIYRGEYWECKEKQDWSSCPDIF
The data set is described as follows: Inhibition of human OSBP in human hTERT-RPE1 cells assessed as increase in OSBP recruitment at TGN and measured after 10 mins by confocal microscopy. The data set is classed as cell-based.

The subject of data set [7] is A549. The data set can be described thus: Antiproliferative activity against human A549 cells assessed as inhibition of cell proliferation incubated for 72 hrs by CellTiter-Glo luminescent assay. In kind it is functional, cell-based. To be noted: A549, 72 h. Summed up:
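A549 in RPMI 1640 and U-87MG in DMEM, each with 10% FCS and 1% glutamine, at 37 °C and 5% CO₂. Cells seeded at 3000/well, dosed the next day, treated 72 h. Viability read by CellTiter-Glo luminescence with DMSO-treated cells set to 100%. IC50 taken from survival curves over three independent experiments.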
In general terms: ATP-based viability assays read luminescence as a measure of living cells.

For data set [8], the target named is T1, Oxysterol-binding protein 1 (Homo sapiens). The data set is described as follows: Inhibition of human OSBP in human hTERT-RPE1 cells co-transfected with GFP-P4MSidM and TagBFP-betaGalT1 assessed as increase in PI4P at TGN by measuring GFP-P4M fluorescence and measured after 50 mins by immunofluorescence analysis. In kind it is cell-based. The essentials:
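hTERT-RPE-1 cells electroporated with GFP-P4M^SidM (PI4P probe) and TagBFP-βGalT1, plated 18-24 h. Timelapse confocal imaging at 37 °C after compound addition, with P4M-GFP intensity at the TGN tracked over time and compared before and 50 min after addition. Mean of 4 to 6 independent experiments ± SEM.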

Data set [9] can be described thus: Toxicity in immunodeficient nude mouse model xenografted with high alert medicated patient derived human GBM1 cells assessed as body weight change at 20 mg/kg,ip QD for 27 days cotreatment with Temozolomide at 42 mg/kg,po QD for 5 days. In kind it is organism-based. To be noted: in vivo, 648 h, time 27 day. Summed up:
(§2)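 Female athymic nude mice bearing subcutaneous GBM1-HAM PDX fragments (20 mm³); treatment began day 11 post-implant at tumour volumes 75-196 mm³, 10 per group. Compound i.p. daily in cyclodextrin vehicle (17 days alone, 27 days in combination); temozolomide 42 mg/kg p.o. daily for 5 days in PBS/glucose/Tween 80. Calliper volumes three times weekly; body weight and clinical signs monitored.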
In general terms: In xenograft studies the graft and the host belong to different species.

Data set [10] can be described thus: Antitumor activity in high alert medicated patient derived human GBM1 cells xenografted in immunodeficient nude mouse model assessed as tumor growth inhibition at 50 mg/kg,ip QD cotreatment with Temozolomide at 42 mg/kg,po QD and measured from 9 to 11 days. In kind it is functional. Summed up:
as §2

Data set [11] in a line: Metabolic stability in mouse liver microsomes assessed as intrinsic clearance at 2.5 uM and measured upto 45 mins in presence of NADPH by LC-MS/MS analysis. The data set is classed as ADME, Microsome. To be noted: read-out: CLH.

SMILES strings stand for the structures. Activity calls are given as the source filed them. The calls are words filed in the database; no cut-off is given here.

Sequence of mTORC1 (Homo sapiens) (Q8N122 whole entry, looked up, other chains not shown): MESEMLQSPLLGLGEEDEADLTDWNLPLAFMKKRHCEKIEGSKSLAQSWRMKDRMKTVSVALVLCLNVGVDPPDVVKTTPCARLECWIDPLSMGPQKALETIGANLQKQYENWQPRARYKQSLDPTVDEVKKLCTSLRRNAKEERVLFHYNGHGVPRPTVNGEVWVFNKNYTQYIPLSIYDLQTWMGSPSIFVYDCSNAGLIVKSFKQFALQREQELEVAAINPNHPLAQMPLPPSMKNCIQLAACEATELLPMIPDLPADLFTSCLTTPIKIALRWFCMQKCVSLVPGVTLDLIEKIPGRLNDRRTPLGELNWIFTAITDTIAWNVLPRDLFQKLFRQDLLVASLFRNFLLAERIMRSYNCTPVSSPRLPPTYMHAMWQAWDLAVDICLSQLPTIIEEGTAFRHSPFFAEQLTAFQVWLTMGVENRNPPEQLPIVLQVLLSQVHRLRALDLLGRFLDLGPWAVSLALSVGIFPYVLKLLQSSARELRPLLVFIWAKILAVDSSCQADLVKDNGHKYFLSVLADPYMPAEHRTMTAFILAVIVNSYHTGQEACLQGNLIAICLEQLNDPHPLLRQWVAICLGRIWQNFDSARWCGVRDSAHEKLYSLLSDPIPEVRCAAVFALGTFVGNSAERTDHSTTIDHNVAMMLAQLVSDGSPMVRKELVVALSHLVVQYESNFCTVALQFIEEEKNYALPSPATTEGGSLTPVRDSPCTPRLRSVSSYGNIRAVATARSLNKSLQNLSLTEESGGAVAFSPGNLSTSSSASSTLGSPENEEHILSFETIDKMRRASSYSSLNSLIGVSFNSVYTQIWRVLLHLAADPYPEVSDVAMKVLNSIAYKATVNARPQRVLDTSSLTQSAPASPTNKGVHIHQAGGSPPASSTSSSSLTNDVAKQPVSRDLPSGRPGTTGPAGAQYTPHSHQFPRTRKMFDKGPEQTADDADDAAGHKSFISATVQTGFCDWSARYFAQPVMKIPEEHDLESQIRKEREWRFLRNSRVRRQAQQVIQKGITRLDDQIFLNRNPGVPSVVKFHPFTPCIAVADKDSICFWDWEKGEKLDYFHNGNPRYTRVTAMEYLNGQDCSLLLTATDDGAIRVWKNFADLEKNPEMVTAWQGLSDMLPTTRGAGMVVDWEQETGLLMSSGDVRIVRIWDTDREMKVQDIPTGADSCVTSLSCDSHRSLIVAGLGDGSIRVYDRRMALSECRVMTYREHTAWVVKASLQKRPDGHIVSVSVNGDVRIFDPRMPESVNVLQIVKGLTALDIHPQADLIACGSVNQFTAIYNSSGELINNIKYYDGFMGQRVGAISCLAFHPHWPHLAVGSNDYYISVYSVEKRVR
Sequence of mTORC1 (Homo sapiens) (Q9BVC4 whole entry, looked up, other chains not shown): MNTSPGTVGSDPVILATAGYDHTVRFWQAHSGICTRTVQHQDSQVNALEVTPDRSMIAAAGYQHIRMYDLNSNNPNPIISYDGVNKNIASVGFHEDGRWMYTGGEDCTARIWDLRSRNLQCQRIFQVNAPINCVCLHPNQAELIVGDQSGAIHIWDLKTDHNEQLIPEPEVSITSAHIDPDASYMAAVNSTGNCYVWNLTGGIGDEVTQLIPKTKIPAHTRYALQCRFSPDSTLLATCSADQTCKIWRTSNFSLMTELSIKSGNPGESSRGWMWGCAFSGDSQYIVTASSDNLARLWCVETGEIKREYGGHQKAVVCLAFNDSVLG

Take `CC1(C)CCc2c(O)cc(/C=C/c3cc(O)c4c(c3)C[C@@H]3C(C)(C)[C@H](OC=O)CC[C@@]3(C)O4)cc2O1`: the Activity entry in [1] is “Non-Toxic”; in data set [3] it was “Dose-Dependent Effect”; in [4] it was “Non-Toxic”; in [9], “Non-Toxic”. In addition, the remaining at 2 h, 5 µM in [2] was 20.2%. The inhibition result in data set [5] is “Dose-Dependent Effect”. Further, the inhibition entry in [6] and in data set [8] was “Active” throughout. Besides, in [7], the IC50 came out at 733 nM. Moreover, the TGDI at 50 mg/kg in data set [10] is 2.07%. Moreover, the microsomal CLint at 2.5 µM in [11] is 120 µL/min/mg.

The record behind these values is ChEMBL document CHEMBL5370602, “Structure-Based Design of a Lead Compound Derived from Natural Schweinfurthins with Antitumor Properties That Target Oxysterol-Binding Protein” (J Med Chem, 2023).
